Compound activity from PubChem.
Lmaj promast = inhibitors of Leishmania major promastigote growth | hit rate 9% among 200,000 | inhibition, % at 10 µM | AID 1063 | Leishmania major promastigotes, resazurin fluorescence viability; in the data active = inhibition above about 50%;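 note: promastigotes grown with compound for 44 hours at 28 °C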
S1P3 antag = blocks the human S1P3 receptor | Q99500 | CHO S1P3 NFAT-BLA reporter, FRET fluorescence, antagonist mode | inhibition, % at 4.98 µM | hit rate 0.27% among 170,000;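 active = inhibition above the plate cutoff, the mean inhibition of test wells on that plate plus 3 SD, cut at about 28% in these data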;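 note: cells challenged with S1P at its EC80 of 0.8 µM; blue over green emission ratio from cleaved BLA substrate after 4 h stimulation; 0% = S1P-stimulated wells and 100% = unstimulated DMSO-only wells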
S1P4 agonist = activates the human S1P4 receptor. AID 1509. S1P4-expressing cell line, agonist reporter assay. activation, % at 4.98 µM. hit rate 0.35% among 220,000; in the data active = activation above about 11%;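 note: 0% = DMSO vehicle and 100% = reference agonist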
S1P4 antagonist = blocks the human S1P4 receptor; O95977; S1P4-expressing cells, antagonist mode, reporter read-out; inhibition, % at 4.98 µM; hit rate 0.26% among 220,000; AID 1510; in the data active = inhibition above about 29%;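 note: 0% = wells stimulated with agonist and 100% = vehicle wells without agonist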
MDM2 E3 inh = Mdm2 E3 ligase (human) inhibition. Q00987. cell-based MDM2 ubiquitination luciferase reporter, 2 h; 0 = plate control, 100 = twice control, blank-subtracted. signal enhancement, % at 5 µM. hit rate 0.11% among 210,000. AID 1230;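 active = signal enhancement of 30% or more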;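 note: luminescence tracks abundance of the self-degrading MDM2-luciferase fusion protein; higher signal means inhibition of MDM2 E3 ligase activity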
Target sequence (Q00987 whole entry, looked up, the tested form may be a part): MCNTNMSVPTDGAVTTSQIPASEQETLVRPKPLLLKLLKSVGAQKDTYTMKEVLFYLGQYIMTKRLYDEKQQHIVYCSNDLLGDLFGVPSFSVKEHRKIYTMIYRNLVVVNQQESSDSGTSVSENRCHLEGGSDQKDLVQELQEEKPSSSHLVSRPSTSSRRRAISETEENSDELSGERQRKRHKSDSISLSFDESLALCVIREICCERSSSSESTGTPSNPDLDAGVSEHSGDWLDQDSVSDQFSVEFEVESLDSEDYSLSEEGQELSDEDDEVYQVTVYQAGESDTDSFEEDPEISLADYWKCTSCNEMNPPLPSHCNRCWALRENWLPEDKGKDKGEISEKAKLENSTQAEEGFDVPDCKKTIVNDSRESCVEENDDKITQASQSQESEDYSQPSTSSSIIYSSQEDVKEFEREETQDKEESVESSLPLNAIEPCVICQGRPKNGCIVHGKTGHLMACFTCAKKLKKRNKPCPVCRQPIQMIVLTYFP
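Test system: mammalian cells stably expressing self-ubiquitinating, self-degrading MDM2 E3–luciferase fusion; Amount: 2000 cells in each well; Medium: DMEM; Schedule: 4 h settle plus 2 h compound, 37 °C; Technique: SteadyLite luciferase luminescence after 15 min room-temperature reagent incubation; Benchmarks: plate control and blank wells.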
Active calls of the source: *; · = no result shown. Only a selection was taken, and hits are over-represented in it overall.

SMILES | Lmaj promast | S1P3 antag | S1P4 agonist | S1P4 antagonist | MDM2 E3 inh
CC(=O)c1cccc(NC(=O)c2ccc(Br)o2)c1 | 14 | -41 | -1 | -1 | -19
CN(CC(=O)Nc1ccc(S(=O)(=O)N2CCCC2)cc1)Cc1ccc(Cl)cc1Cl | 86* | -5 | 1 | -10 | 23
CC(=O)Nc1cccc(NC(=O)c2ccco2)c1 | -7 | -31 | 0 | -12 | -5
COC(=O)c1ccccc1NC(=O)CN1CCN(C23CC4CC(CC(C4)C2)C3)CC1 | 86* | -16 | -2 | -6 | -27
CCC(C)(C)n1nnnc1CN1CCc2ccccc21 | 2 | · | 1 | 2 | -29
CC1c2nc3ccccc3n2C(CC(=O)NCc2ccccn2)C(=O)N1Cc1ccccc1 (stereo unspecified) | -10 | -24 | -2 | -6 | -9
COc1cc(C(=O)OCCN2CCOCC2)ccc1O | 56* | -1 | 3 | -5 | -8
COc1ccc(-c2ccc(C(c3c(C)[nH][nH]c3=O)c3c(C)[nH][nH]c3=O)o2)c([N+](=O)[O-])c1 | 61* | -31 | 0 | -8 | -16
CC1=NN(c2ccc(F)cc2)C(=O)C1C(c1cccc(O)c1)c1c(C)[nH]n(-c2ccc(F)cc2)c1=O (stereo unspecified) | 72* | · | 0 | 14 | -1
O=C(CCNS(=O)(=O)c1ccc(Br)s1)NC1CCCC1 | -7 | 4 | -1 | 11 | -15
Cc1nn(-c2ccccc2)c(C)c1/C=N/NC(=O)c1cc(-c2ccccc2)n[nH]1 | 88* | · | 0 | -7 | -6
Cc1ccc(S(=O)(=O)Nc2cc(C(F)(F)F)ccc2N2CCOCC2)c(C)c1 | 29 | -5 | 0 | -1 | 8
COc1cc(CNCCSc2nnnn2C)cc(Br)c1OCc1ccccc1 | 56* | -7 | -2 | -9 | ·
CCOC(=O)C(=O)c1csc(NC(=O)CCSc2ccc(C)cc2)n1 | -5 | 11 | -1 | -4 | 1
CCOC(=O)C(CC)n1nc(C)n2c(cc3occc32)c1=O (stereo unspecified) | 3 | · | 0 | -8 | -11
CSc1ccccc1NC(=O)CO/N=C(\C)c1cc2ccccc2o1 | 95* | -3 | 1 | -12 | 2
c1ccc(C2CC(c3cccs3)=NN2c2ccccc2)cc1 (stereo unspecified) | · | 5 | 11 | 2 | -18
O=C(Nc1ccc(Oc2nnc(-c3ccccc3)c3ccccc23)cc1)c1ccccc1 | 77* | 0 | 3 | -24 | 2
COC(OC)c1ccc(C#N)c(SCc2ccc(C)cc2)n1 | · | 5 | 0 | -13 | -12
CCn1cc(C(=O)N2CCN(c3cccc(Cl)c3)CC2)c2cc(OC)c(OC)cc2c1=O | 92* | · | 0 | -6 | -11
CCOC(=O)c1nnn2c1nc(Nc1cccc(C(F)(F)F)c1)c1ccccc12 | · | -18 | 1 | 2 | -2
COc1ccc(S(=O)(=O)N2CCOCC2)cc1NC(=O)COC(=O)C1COc2ccccc2O1 (stereo unspecified) | 66* | 6 | 1 | -9 | -14
COc1cccc(CNc2ccc(F)c(Cl)c2)c1O | -1 | 1 | 1 | 2 | -10
O=C(COC(=O)c1ccc2[nH]c3c(c2c1)CCCC3)Nc1ccccc1 | 88* | -14 | -1 | -18 | 9
COc1ccc(-c2csc(NC(=O)c3ccc(OCC(=O)N4CCOCC4)c(OC)c3)n2)cc1 | 36 | -6 | 1 | -20 | -23
SMILES | Lmaj promast | S1P3 antag | S1P4 agonist | S1P4 antagonist | MDM2 E3 inh
CN(C)S(=O)(=O)Nc1cc(Cl)cc(Cl)c1 | -6 | 15 | 0 | 1 | 9
COc1ccc([N+](=O)[O-])cc1N(CC(O)CN1CCCCC1)S(=O)(=O)c1ccc(C)cc1 (stereo unspecified) | 56* | -5 | 1 | -5 | -13
CCCCC1=CC2=C(c3ccco3)C(=O)C(C)(OC(=O)c3ccc(OC)cc3)C(=O)C2=CN1c1ccccc1 (stereo unspecified) | · | · | · | · | 28
Cc1ccc(SCCc2cc[n+](CC(=O)c3ccccc3)cc2)cc1 | 28 | 2 | 1 | -3 | -25
COc1ccc(/C=C2\CCCC3C2=NN(C(=O)CSc2n[nH]c(N)n2)C3c2ccc(OC)cc2)cc1 (stereo unspecified) | -1 | -5 | -2 | 10 | -12
Cc1cc(C)cc(NC(=O)CSc2ncc(S(=O)(=O)c3ccccc3)c(=O)[nH]2)c1 | 53* | -6 | 0 | -15 | 1
O=C(CCSc1nc(-c2ccco2)cc(C(F)(F)F)n1)N1CCCc2ccccc21 | 76* | -1 | 2 | 8 | -6
COc1ccc(OC)c(C(=O)c2ccc(C(=O)Nc3cccc4ccccc34)cc2)c1 | 55* | -3 | -3 | -8 | -12
CC(C)(C)c1ccc(/C=C/C(=O)c2ccc(NC3=NCCCS3)cc2)cc1 | 100* | 3 | 1 | 4 | -16
Cc1ccc(C(C(=O)NC2CCCC2)N(Cc2cccnc2)C(=O)c2snc(C(N)=O)c2N)o1 (stereo unspecified) | -3 | -43 | 1 | -17 | -8
O=C(N[C@@H](Cc1c[nH]c2ccccc12)C(=O)O)c1ccc(Cl)cc1 | -5 | -16 | 0 | 1 | -4
Cc1ccc(C(=O)CN2/C(=C(\O)c3ccccc3)C(=O)c3ccccc3S2(=O)=O)c(C)c1 | 82* | · | -3 | -39 | -10
Cc1cc([N+](=O)[O-])cc(C)c1OCC(=O)N/N=C/c1ccc(OC(=O)c2ccccc2Br)cc1 | 85* | 4 | 1 | -4 | -8
CC(=O)N1CCc2cc(S(=O)(=O)CCC(=O)Nc3c(C)n(C)n(-c4ccccc4)c3=O)ccc21 | -3 | -4 | 0 | -20 | -6
COc1ccccc1N1CCN(c2ccc(-c3ccccc3)nn2)CC1 | 64* | · | 0 | -18 | -56
Cn1c(SCc2ccccn2)nc2c1c(=O)[nH]c(=O)n2C | · | 2 | 0 | -13 | ·
O=C(Cn1c(=O)oc2cc(S(=O)(=O)N3CCc4ccccc43)ccc21)NC1CCCC1 | 99* | -20 | -1 | -5 | -5
Cc1ccc(C)n1-c1ccc(C(=O)Nc2ccccc2F)cc1 | 4 | 10 | 1 | -24 | -4
COc1cc(OC)cc(C(=O)N[C@H](C(=O)OCC(=O)Nc2ccc(C(C)C)cc2)C(C)C)c1 | -3 | -4 | -2 | 2 | -10
Cc1ccc(NC(=O)Nc2ccc3c(c2)nc(C)n3C)cc1C | 1 | 0 | 0 | 9 | -15
CCN(CC)C(=O)CN(c1ccc(Cl)cc1)S(=O)(=O)c1ccccc1 | 90* | · | -3 | 4 | -6
O=C(CCNC(=O)Cn1ccc2ccccc2c1=O)NCc1ccccn1 | -4 | -3 | 2 | -20 | -4
O=C(Nc1ccc(Cl)cc1)Nc1ccccc1C(=O)NCc1ccco1 | 1 | 54* | 1 | -7 | -21
